Data as given in ChEMBL document CHEMBL1123816, “Synthesis and antidepressant properties of novel 2-substituted 4,5-dihydro-1H-imidazole derivatives” (J Med Chem, 1987).

What was measured:
Mus musculus [1] = experiment: Effective dose required to antagonise clonidine-induced antinociception(ACA) in mouse by peroral administration at maximum response 100.; assay type: functional
[2] = biological target: T1, Adrenergic receptor alpha-1 (Rattus norvegicus, UniProt P15823+P23944+P43140); experiment: In vitro antagonistic activity against alpha-1 adrenergic receptor in isolated unstimulated rat vas deferens (methoxamine-induced contractions)
T1 sequence (P15823 whole entry): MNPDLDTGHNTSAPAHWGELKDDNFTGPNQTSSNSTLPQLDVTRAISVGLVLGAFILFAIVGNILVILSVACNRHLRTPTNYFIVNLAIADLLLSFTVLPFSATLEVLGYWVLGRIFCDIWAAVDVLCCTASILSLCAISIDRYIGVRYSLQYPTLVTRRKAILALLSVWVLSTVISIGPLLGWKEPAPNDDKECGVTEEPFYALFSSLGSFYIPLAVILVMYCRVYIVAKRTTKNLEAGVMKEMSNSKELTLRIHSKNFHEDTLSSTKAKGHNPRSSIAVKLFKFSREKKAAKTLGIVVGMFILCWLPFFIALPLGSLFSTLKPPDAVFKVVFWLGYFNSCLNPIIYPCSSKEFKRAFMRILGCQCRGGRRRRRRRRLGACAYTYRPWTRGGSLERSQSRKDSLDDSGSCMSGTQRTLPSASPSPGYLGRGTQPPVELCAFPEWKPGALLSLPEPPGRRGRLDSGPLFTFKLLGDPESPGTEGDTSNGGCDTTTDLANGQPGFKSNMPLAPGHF
T1 sequence (P23944 whole entry): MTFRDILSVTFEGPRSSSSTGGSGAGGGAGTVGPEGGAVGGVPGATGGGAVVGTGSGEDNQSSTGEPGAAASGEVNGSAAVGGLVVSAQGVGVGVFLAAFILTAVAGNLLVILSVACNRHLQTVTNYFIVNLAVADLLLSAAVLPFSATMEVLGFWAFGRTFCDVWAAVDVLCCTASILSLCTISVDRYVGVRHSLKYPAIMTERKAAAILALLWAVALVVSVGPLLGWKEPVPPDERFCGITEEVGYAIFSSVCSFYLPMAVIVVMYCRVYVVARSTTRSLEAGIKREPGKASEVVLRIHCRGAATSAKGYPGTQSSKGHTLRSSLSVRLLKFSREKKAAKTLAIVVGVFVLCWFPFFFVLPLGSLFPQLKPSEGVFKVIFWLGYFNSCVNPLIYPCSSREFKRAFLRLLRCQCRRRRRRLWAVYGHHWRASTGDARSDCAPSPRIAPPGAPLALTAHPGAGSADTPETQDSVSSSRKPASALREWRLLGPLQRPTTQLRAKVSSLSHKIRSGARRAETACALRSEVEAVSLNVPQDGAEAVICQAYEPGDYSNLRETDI
T1 sequence (P43140 whole entry): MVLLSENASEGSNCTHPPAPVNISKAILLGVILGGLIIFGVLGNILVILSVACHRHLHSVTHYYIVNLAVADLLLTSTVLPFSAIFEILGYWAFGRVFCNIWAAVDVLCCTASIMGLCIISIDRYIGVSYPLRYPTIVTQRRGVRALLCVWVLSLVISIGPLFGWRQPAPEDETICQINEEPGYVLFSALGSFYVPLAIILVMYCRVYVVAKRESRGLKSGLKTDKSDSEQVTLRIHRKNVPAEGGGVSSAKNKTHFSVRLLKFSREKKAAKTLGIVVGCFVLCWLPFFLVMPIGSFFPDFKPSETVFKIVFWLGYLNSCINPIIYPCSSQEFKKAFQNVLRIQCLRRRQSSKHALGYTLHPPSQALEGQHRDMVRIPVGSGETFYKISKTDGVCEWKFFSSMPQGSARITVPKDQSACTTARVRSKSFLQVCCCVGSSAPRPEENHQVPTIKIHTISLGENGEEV

Mus musculus [3] = experiment: Effective dose required for inhibition of tetrabenazine-induced ptosis in mouse by peroral administration; Values ranges from 12-25; settings: po
Rattus norvegicus [4] = species on record: Rattus norvegicus; experiment: Inhibition of [3H]norepinephrine uptake into rat brain synaptosomes in vitro;Values ranges from :20-180; assay type: functional
Method in brief: (§1)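 Male Sprague–Dawley rat (180–240 g) cortex (NE, 5-HT) or striatum (DA) crude P2 synaptosomes in 0.32 M sucrose. Preincubated 5 min at 25 °C with drug in Krebs–Ringer phosphate containing ascorbate, EDTA, nialamide; 0.1 μM final [3H]amine added for 5 min. Stopped by cold saline and GF/B filtration; nonspecific uptake at 4 °C. IC50 with 95% limits computed.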

Rattus norvegicus [5] = species on record: Rattus norvegicus; experiment: Inhibition of [3H]5-HT uptake into rat brain synaptosomes in vitro Values ranges from: 0.3-0.5; assay type: functional; method in brief: as §1
Rattus norvegicus [6] = species on record: Rattus norvegicus; experiment: Inhibition of [3H]-dopamine uptake into rat brain synaptosomes in vitro;Values ranges from :18-39; assay type: functional; method in brief: as §1
Rattus norvegicus [7] = species on record: Rattus norvegicus; experiment: Inhibition of [3H]norepinephrine uptake into rat brain synaptosomes in vitro;Value ranges from:1.9-4.4; assay type: functional; method in brief: as §1
Rattus norvegicus [8] = species on record: Rattus norvegicus; experiment: Inhibition of [3H]5-HT uptake into rat brain synaptosomes in vitro;Value ranges from:0.2-0.8; assay type: functional; method in brief: as §1
Mus musculus [9] = experiment: Effective dose required to antagonise clonidine-induced antinociception(ACA) in mouse by peroral administration;Values ranges from: 15-86; assay type: functional; settings: po
Mus musculus [10] = experiment: Effective dose required for inhibition of tetrabenazine-induced ptosis in mouse by peroral administration at maximum response 30.; assay type: functional
Rattus norvegicus [11] = species on record: Rattus norvegicus; experiment: Inhibition of [3H]dopamine uptake into rat brain synaptosomes in vitro;Value ranges from:2.5-4.5; assay type: functional; method in brief: as §1

Row | pA2 [2] | IC50 (Rattus norvegicus [4]) [µM] | IC50 (Rattus norvegicus [5]) [µM] | IC50 (Rattus norvegicus [6]) [µM] | IC50 (Rattus norvegicus [7]) [µM] | IC50 (Rattus norvegicus [8]) [µM] | IC50 (Rattus norvegicus [11]) [µM] | SMILES | Inhibition (Mus musculus [1]) [%] | ED50 (Mus musculus [3]) [mg/kg] | ED50 (Mus musculus [9]) [mg/kg] | Inhibition (Mus musculus [10]) [%]
1 | 7.08 | 60 | 0.4 | 26 |  |  |  | CC1=C(CC2=NCCN2)CCc2ccccc21.Cl | 50 | 18 |  | 
2 | 6.87 |  |  |  | 2.9 | 0.4 | 3.3 | C1=C(CC2=NCCN2)CCc2ccccc21.Cl [NAPAMEZOLE HYDROCHLORIDE] |  |  | 36 | 35
